pKi: −log10 of the molar value. Calls of active or inactive are those of the source. The calls are words filed in the database; no cut-off is given here.
Tests used:
[1] = biological target: Cannabinoid receptor 2 (Homo sapiens) (UniProt P34972); assay: Intrinsic activity at CB2 receptor in human HL60 cells assessed as upregulation of phosphorylated ERK1/2 expression at 75 nM after 15 mins by Western blotting analysis in presence of CB2 receptor antagonist AM630; format: cell-based; conditions: HL-60
Chain of Cannabinoid receptor 2 (Homo sapiens) (P34972 whole entry): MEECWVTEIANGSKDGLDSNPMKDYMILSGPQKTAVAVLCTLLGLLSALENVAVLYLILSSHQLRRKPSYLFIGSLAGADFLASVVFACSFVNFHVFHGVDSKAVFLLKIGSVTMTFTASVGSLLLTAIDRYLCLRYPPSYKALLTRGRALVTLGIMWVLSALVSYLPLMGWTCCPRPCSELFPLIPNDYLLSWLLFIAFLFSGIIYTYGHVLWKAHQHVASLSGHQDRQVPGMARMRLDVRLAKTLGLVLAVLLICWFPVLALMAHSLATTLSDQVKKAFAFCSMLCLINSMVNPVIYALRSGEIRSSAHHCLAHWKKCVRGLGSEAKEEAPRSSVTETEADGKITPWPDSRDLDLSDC
How it was run: (§1)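 HL-60 cells were pre-treated 5 min with CB2 antagonist AM630 (75 nM), then exposed 15 min to agonist in medium with 1% DMSO. Phospho-ERK1/2 in cell lysates was measured by western blot with anti-phospho-ERK1/2 clone AW39R. Controls were AM630 alone and agonist without pre-treatment. Results given as mean percentage of vehicle (100%) ± SEM.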

[2] = biological target: Cannabinoid receptor 2 (Homo sapiens) (UniProt P34972); assay: Intrinsic activity at CB2 receptor in human HL60 cells assessed as upregulation of phosphorylated ERK1/2 expression at 75 nM after 15 mins by Western blotting analysis relative to control; format: cell-based; conditions: HL-60
How it was run: (§2)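 HL-60 human promyelocytic leukaemia cells were treated for 15 min with compounds in culture medium with 1% DMSO. Cells were pelleted, washed in PBS and lysed at 4 °C. Phospho-ERK1/2 in total extracts was detected by western blot with anti-phospho-ERK1/2 clone AW39R and chemiluminescence. Results expressed as mean percentage of vehicle (100%) ± SEM.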

Mus musculus = organism: Mus musculus; assay: Selectivity ratio of Ki for CB1 receptor in CD1 mouse cerebellum-less brain homogenate to Ki for CB2 receptor in CD1 mouse spleen homogenate; format: tissue-based
How it was run: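 Ki measured in two assays. CB1 used male CD1 mouse brain (minus cerebellum) membranes and CB2 used spleen membranes, each with 0.5-1.0 nM [3H]-CP-55,940 for 1 h at 30 °C in TME buffer pH 7.4. IC50 converted by Cheng-Prusoff. Each Ki comes from five independent triplicate experiments, and the line is the ratio of the two Ki values.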

[3] = biological target: Cannabinoid receptor 2 (Homo sapiens) (UniProt P34972); assay: Intrinsic activity at CB2 receptor in human HL60 cells assessed as upregulation of phosphorylated ERK1/2 expression at 10 nM after 15 mins by Western blotting analysis in presence of CB2 receptor antagonist AM630; format: cell-based; conditions: HL-60; how it was run: as §1
Cannabinoid receptor 1 = Cannabinoid receptor 1 (Mus musculus, UniProt P47746); assay: Displacement of [3H]-CP-55,940 from CB1 receptor in CD1 mouse cerebellum-less brain homogenate after 1 hr by liquid scintillation counting analysis; format: tissue-based
Chain of Cannabinoid receptor 1 (P47746 whole entry): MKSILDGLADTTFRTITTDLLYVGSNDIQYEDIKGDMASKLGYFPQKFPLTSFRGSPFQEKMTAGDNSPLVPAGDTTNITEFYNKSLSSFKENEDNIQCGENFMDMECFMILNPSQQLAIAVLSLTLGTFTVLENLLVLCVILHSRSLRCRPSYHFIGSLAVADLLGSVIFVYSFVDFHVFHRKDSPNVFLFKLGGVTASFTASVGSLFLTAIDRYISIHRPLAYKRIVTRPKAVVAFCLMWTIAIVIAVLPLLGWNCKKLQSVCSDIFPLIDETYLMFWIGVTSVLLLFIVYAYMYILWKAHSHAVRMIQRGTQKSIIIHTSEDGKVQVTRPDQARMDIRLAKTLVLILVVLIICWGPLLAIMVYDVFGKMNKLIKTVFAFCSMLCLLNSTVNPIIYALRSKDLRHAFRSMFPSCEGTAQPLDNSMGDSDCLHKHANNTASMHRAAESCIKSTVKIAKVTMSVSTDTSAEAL
How it was run: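 Membranes from brain (minus cerebellum) of male CD1 mice, homogenised in ice-cold TME buffer (50 mM Tris-HCl, 1 mM EDTA, 3.0 mM MgCl2, pH 7.4), incubated with 0.5-1.0 nM [3H]-CP-55,940 for 1 h at 30 °C with fatty acid-free BSA. Non-specific binding defined with CP-55,940. Filtration, then scintillation counting. Triplicates in five independent assays; IC50 from sigmoid fit, converted to Ki by Cheng-Prusoff.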

[4] = biological target: Cannabinoid receptor 2 (Homo sapiens) (UniProt P34972); assay: Intrinsic activity at CB2 receptor in human HL60 cells assessed as upregulation of phosphorylated ERK1/2 expression at 10 nM after 15 mins by Western blotting analysis relative to control; format: cell-based; conditions: HL-60; how it was run: as §2
Cannabinoid receptor 2 = Cannabinoid receptor 2 (Mus musculus, UniProt P47936); assay: Displacement of [3H]-CP-55,940 from CB2 receptor in CD1 mouse spleen homogenate after 1 hr by liquid scintillation counting analysis; format: tissue-based
Chain of Cannabinoid receptor 2 (P47936 whole entry): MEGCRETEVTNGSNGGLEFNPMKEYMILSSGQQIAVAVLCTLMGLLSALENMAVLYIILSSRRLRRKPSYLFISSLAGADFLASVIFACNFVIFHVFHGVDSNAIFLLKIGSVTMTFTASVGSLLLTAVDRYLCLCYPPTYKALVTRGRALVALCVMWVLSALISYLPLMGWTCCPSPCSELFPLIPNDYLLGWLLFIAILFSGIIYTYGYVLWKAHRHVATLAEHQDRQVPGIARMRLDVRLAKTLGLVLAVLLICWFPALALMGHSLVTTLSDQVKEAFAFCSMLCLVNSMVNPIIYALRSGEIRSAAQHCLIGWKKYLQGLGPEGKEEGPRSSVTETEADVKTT
How it was run: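 Male CD1 mice killed by cervical dislocation; spleen homogenised in 20 vol ice-cold TME buffer (50 mM Tris-HCl, 1 mM EDTA, 3.0 mM MgCl2, pH 7.4), spun 1086 × g then 45,000 × g. Membranes incubated with 0.5–1.0 nM [3H]CP-55,940, 1 h, 30 °C, with 5 mg/mL fatty-acid-free BSA; nonspecific binding defined with CP-55,940. Filtration stop. Triplicates, five independent assays. Sigmoid fit for IC50, then Cheng-Prusoff Ki.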

[5] = biological target: Cannabinoid receptor 2 (Homo sapiens) (UniProt P34972); assay: Intrinsic activity at CB2 receptor in human HL60 cells assessed as upregulation of phosphorylated ERK1/2 expression at 5 nM after 15 mins by Western blotting analysis in presence of CB2 receptor antagonist AM630; format: cell-based; conditions: HL-60; how it was run: as §1
[6] = biological target: Cannabinoid receptor 2 (Homo sapiens) (UniProt P34972); assay: Intrinsic activity at CB2 receptor in human HL60 cells assessed as upregulation of phosphorylated ERK1/2 expression at 5 nM after 15 mins by Western blotting analysis relative to control; format: cell-based; conditions: HL-60; how it was run: as §2
[7] = biological target: Cannabinoid receptor 2 (Homo sapiens) (UniProt P34972); assay: Intrinsic activity at CB2 receptor in human HL60 cells assessed as upregulation of phosphorylated ERK1/2 expression at 50 nM after 15 mins by Western blotting analysis relative to control; format: cell-based; conditions: HL-60; how it was run: as §2
[8] = biological target: Cannabinoid receptor 2 (Homo sapiens) (UniProt P34972); assay: Intrinsic activity at CB2 receptor in human HL60 cells assessed as upregulation of phosphorylated ERK1/2 expression at 50 nM after 15 mins by Western blotting analysis in presence of CB2 receptor antagonist AM630; format: cell-based; conditions: HL-60; how it was run: as §1
Homo sapiens = organism: Homo sapiens; assay: Selectivity ratio of Ki for CB1 receptor (unknown origin) to Ki for CB2 receptor (unknown origin)

| SMILES | Intrinsic activity [2] [%] | Ratio Ki (Mus musculus) | pKi (Cannabinoid receptor 1) | pKi (Cannabinoid receptor 2) | other results |
| --- | --- | --- | --- | --- | --- |
| Cc1ccc2c(c1)oc1c(C(=O)NN3CCOCC3)nn(-c3ccc(Cl)cc3Cl)c12 | 178 | 108 |  |  | Intrinsic activity [1]: inactive |
| Cc1ccc2c(c1)oc1c(C(=O)NN3CCCC3)nn(-c3ccc(Cl)cc3Cl)c12 | 185 | 92.3 |  |  | Intrinsic activity [1]: inactive |
| Cc1c(C(=O)c2cccc3ccccc23)c2cccc3c2n1[C@H](CN1CCOCC1)CO3 | 190 |  |  |  |  |
| Cc1ccc2c(c1)oc1c(C(=O)N[C@H]3CC4CC[C@]3(C)C4(C)C)nn(-c3ccc(Cl)cc3Cl)c12 |  | 134 | 6.33 | 8.46 | Intrinsic activity [3]: inactive; Intrinsic activity [4]: 189% |
| Cc1ccc2c(c1)oc1c(C(=O)N[C@@H]3C[C@H](C)CC[C@H]3C(C)C)nn(-c3ccc(Cl)cc3Cl)c12 |  | 16.6 | 7.42 | 8.64 | Intrinsic activity [5]: inactive; Intrinsic activity [6]: 193% |
| Cc1ccc2c(c1)oc1c(C(=O)NN3CCCCC3)nn(-c3ccc(Cl)cc3Cl)c12 |  | 139 |  |  | Intrinsic activity [7]: 205%; Intrinsic activity [8]: inactive |
| Cc1ccc2c(c1)oc1c(C(=O)NC3CCCCC3)nn(-c3ccc(Cl)cc3Cl)c12 |  | 79.9 |  |  | Intrinsic activity [7]: 196%; Intrinsic activity [8]: inactive |
| Cc1ccc2c(c1)oc1c(C(=O)N[C@@H]3CC4CC([C@H]3C)C4(C)C)nn(-c3ccc(Cl)cc3Cl)c12 (stereo not given in full) |  | 648 | 5.62 | 8.43 | Intrinsic activity [5]: inactive; Intrinsic activity [6]: 205% |
| Cc1ccc2c(c1)oc1c(C(=O)N[C@H]3C4(C)CCC(C4)C3(C)C)nn(-c3ccc(Cl)cc3Cl)c12 (stereo not given in full) |  | 103 | 6.59 | 8.60 | Intrinsic activity [3]: inactive; Intrinsic activity [4]: 200% |
| Cc1ccc2c(c1)oc1c(C(=O)NC34CC5CC(CC(C5)C3)C4)nn(-c3ccc(Cl)cc3Cl)c12 | 175 | 13 |  |  | Intrinsic activity [1]: inactive |
| Cc1ccc2c(c1)oc1c(C(=O)NC3C4CC5CC(C4)CC3C5)nn(-c3ccc(Cl)cc3Cl)c12 (stereo not given) |  | 30.7 |  |  | Intrinsic activity [7]: 187%; Intrinsic activity [8]: inactive |
| Cc1ccc2c(c1)Cc1c(C(=O)NN3CCCCC3)nn(-c3ccc(Cl)cc3Cl)c1-2 |  |  |  |  | Ratio Ki (Homo sapiens): 9810 |
